Substrate in the data set: CC(C)C[C@H](NC(=O)CN(C(=O)[C@H](CC(C)C)NC(=O)[C@@H]1CCCN1C(=O)OCc1ccccc1)S(=O)(=O)c1ccc(-c2ccccc2)cc1)C(=O)N[C@@H](CCC(=O)O)C(=O)N[C@@H](CCC(=O)O)C(=O)N[C@@H](C)C(N)=O
Put plainly: Ratio of Kcat to Km for human MMP-12. A digest of the protocol:
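Recombinant human MMP12 was incubated with the peptidic prodrug substrate. Cleavage at the N terminus of the P1 leucine was monitored by HPLC, and kcat/Km was determined from the HPLC data.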

B1: Macrophage metalloelastase (Homo sapiens), P39900 (protein)
chain: MKFLLILLLQATASGALPLNSSTSLEKNNVLFGERYLEKFYGLEINKLPVTKMKYSGNLMKEKIQEMQHFLGLKVTGQLDTSTLEMMHAPRCGVPDVHHFREMPGGPVWRKHYITYRINNYTPDMNREDVDYAIRKAFQVWSNVTPLKFSKINTGMADILVVFARGAHGDFHAFDGKGGILAHAFGPGSGIGGDAHFDEDEFWTTHSGGTNLFLTAVHEIGHSLGLGHSSDPKAVMFPTYKYVDINTFRLSADDIRGIQSLYGDPKENQRLPNPDNSEPALCDPNLSFDAVTTVGNKIFFFKDRFFWLKVSERPKTSVNLISSLWPTLPSGIEAAYEIEARNQVFLFKDDKYWLISNLRPEPNYPKSIHSFGFPNFVKKIDAAVFNPRFYRTYFFVDNQYWRYDERRQMMDPGYPKLITKNFQGIGPKIDAVFYSKNKYYYFFQGSNQFEYDFLLQRITKTLKSNSWFGC
As to B1, the kcat/Km was 3.7 ×10³ /M.s.
